Laboratory results published in ChEMBL document CHEMBL1156136, “Hypoxia-activated prodrugs: substituent effects on the properties of nitro seco-1,2,9,9a-tetrahydrocyclopropa[c]benz[e]indol-4-one (nitroCBI) prodrugs of DNA minor groove alkylating agents” (J Med Chem, 2009).

Assays:
SK-OV-3 [1] = assay: Cytotoxicity against human SKOV3 cells in oxic condition after 4 hrs by sulforhodamine B assay; assay type: functional, cell-based; settings: SK-OV-3, 4 h
How it was run: (§1)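 Log-phase monolayers exposed to drug for 4 h under aerobic (20% O2) or anoxic (<20 ppm O2) conditions, then sulforhodamine B staining 5 days later. IC50 interpolated as concentration lowering cell density to 50% of same-plate controls. HCR = IC50(oxic)/IC50(hypoxic), mean of intraexperiment ratios. A549 P450R line is a stable transfectant with 9-fold higher cytochrome c reduction rate than parent.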

HT-29 [2] = assay: Hypoxic cytotoxicity ratio, IC50 for human HT-29 cells in oxic condition to IC50 for human HT-29 cells in hypoxic condition; assay type: functional; how it was run: as §1
HT-29 [3] = assay: Cytotoxicity against human HT-29 cells in hypoxic condition after 4 hrs by sulforhodamine B assay; assay type: functional, cell-based; settings: HT-29, 4 h; how it was run: as §1
SK-OV-3 [4] = assay: Cytotoxicity against human SKOV3 cells in hypoxic condition after 4 hrs by sulforhodamine B assay; assay type: functional, cell-based; settings: SK-OV-3, 4 h; how it was run: as §1
HT-29 [5] = assay: Cytotoxicity against human HT-29 cells in oxic condition after 4 hrs by sulforhodamine B assay; assay type: functional, cell-based; settings: HT-29, 4 h; how it was run: as §1
SK-OV-3 [6] = assay: Hypoxic cytotoxicity ratio, IC50 for human SKOV3 cells in oxic condition to IC50 for human SKOV3 cells in hypoxic condition; assay type: functional; how it was run: as §1

SMILES | IC50 (SK-OV-3 [1]) [µM] | Ratio IC50 (HT-29 [2]) | IC50 (HT-29 [3]) [µM] | IC50 (SK-OV-3 [4]) [µM] | IC50 (HT-29 [5]) [µM] | Ratio IC50 (SK-OV-3 [6])
CC(=O)c1cccc2c3c(cc([N+](=O)[O-])c12)N(C(=O)c1cc2cc(OCCN(C)C)ccc2[nH]1)CC3CCl (centres undefined) | 0.64 | 5.2 | 0.035 | 0.052 | 0.2 | 12
COc1cc2cc(C(=O)N3CC(CCl)c4c3cc(N)c3ccc(S(C)(=O)=O)cc43)[nH]c2c(OC)c1OC (centres undefined) | 19 | 1 | 0.028 | 0.014 | 25 | 1.4
COc1cc2cc(C(=O)N3CC(CCl)c4c3cc([N+](=O)[O-])c3cc(C#N)ccc43)[nH]c2c(OC)c1OC (centres undefined) | 6.4 | 2.5 | 2.4 | 1 | 5.3 | 13
COc1cc2cc(C(=O)N3CC(CCl)c4c3cc(N)c3cc(S(C)(=O)=O)ccc43)[nH]c2c(OC)c1OC (centres undefined) | 32 | 0.86 | 0.036 | 0.025 | 32 | 1.2
COc1cc2cc(C(=O)N3CC(CCl)c4c3cc([N+](=O)[O-])c3cc(S(C)(=O)=O)ccc43)[nH]c2c(OC)c1OC (centres undefined) | 17 | 2 | 0.0072 | 0.0093 | 14 | 1.9
COC(=O)c1ccc2c3c(cc(N)c2c1)N(C(=O)c1cc2cc(OCCN(C)C)ccc2[nH]1)CC3CCl (centres undefined) | 7.7 | 1.7 | 0.0057 | 0.0083 | 8.6 | 0.91
COc1cc2cc(C(=O)N3CC(CCl)c4c3cc(N)c3cc(C#N)ccc43)[nH]c2c(OC)c1OC (centres undefined) | 10 | 1.9 | 0.011 | 0.009 | 15 | 1.3
CN(C)CCOc1ccc2[nH]c(C(=O)N3CC(CCl)c4c3cc([N+](=O)[O-])c3ccccc43)cc2c1 (centres undefined) | 1.4 | – | 0.00048 | 0.00087 | 0.47 | –
CN(C)CCOc1ccc2[nH]c(C(=O)N3CC(CCl)c4c3cc([N+](=O)[O-])c3cc(C(N)=O)ccc43)cc2c1 (centres undefined) | 3.9 | – | – | – | 4.1 | –
COc1cc2cc(C(=O)N3CC(CCl)c4c3cc([N+](=O)[O-])c3cc(S(N)(=O)=O)ccc43)[nH]c2c(OC)c1OC (centres undefined) | 37 | 3.6 | 0.012 | 0.0037 | 43 | 10
CN(C)CCOc1ccc2[nH]c(C(=O)N3CC(CCl)c4c3cc(N)c3cc(C(N)=O)ccc43)cc2c1 (centres undefined) | 13 | 1.4 | 0.048 | 0.013 | 61 | 1
CN(C)CCOc1ccc2[nH]c(C(=O)N3CC(CCl)c4c3cc([N+](=O)[O-])c3c(C#N)cccc43)cc2c1 (centres undefined) | 0.17 | 1.1 | 0.0001 | 0.0001 | 0.12 | 1.7
CN(C)CCOc1ccc2[nH]c(C(=O)N3CC(CCl)c4c3cc([N+](=O)[O-])c3ccc(S(N)(=O)=O)cc43)cc2c1 (centres undefined) | 4.9 | 26 | – | – | 9 | 21
CN(C)CCOc1ccc2[nH]c(C(=O)N3CC(CCl)c4c3cc(N)c3ccccc43)cc2c1 (centres undefined) | 6.8 | 1.3 | 0.0035 | 0.0066 | 5 | 0.97
COc1cc2cc(C(=O)N3CC(CCl)c4c3cc([N+](=O)[O-])c3cccc([N+](=O)[O-])c43)[nH]c2c(OC)c1OC (centres undefined) | 55 | 1.2 | 33 | > 50 | 34 | <1.1
CN(C)CCOc1ccc2[nH]c(C(=O)N3CC(CCl)c4c3cc([N+](=O)[O-])c3c(C(N)=O)cccc43)cc2c1 (centres undefined) | 50 | 43 | 0.0015 | 0.0032 | 23 | 18
CN(C)CCOc1ccc2[nH]c(C(=O)N3CC(CCl)c4c3cc(N)c3cc(C#N)ccc43)cc2c1 (centres undefined) | 13 | 2 | 0.0086 | 0.012 | 17 | 1.1
CN(C)CCOc1ccc2[nH]c(C(=O)N3CC(CCl)c4c3cc([N+](=O)[O-])c3cc(S(C)(=O)=O)ccc43)cc2c1 (centres undefined) | 1.3 | 4 | 0.00027 | 0.00012 | 0.97 | 11
COC(=O)c1ccc2c([N+](=O)[O-])cc3c(c2c1)C(CCl)CN3C(=O)c1cc2cc(OCCN(C)C)ccc2[nH]1 (centres undefined) | 0.52 | 1.6 | – | – | 0.55 | 2.4
COc1cc2cc(C(=O)N3CC(CCl)c4c3cc([N+](=O)[O-])c3cc(C(C)=O)ccc43)[nH]c2c(OC)c1OC (centres undefined) | 5.1 | 5.2 | 0.00093 | 0.00044 | 4.1 | 19
COc1cc2cc(C(=O)N3CC(CCl)c4c3cc([N+](=O)[O-])c3c(C(C)=O)cccc43)[nH]c2c(OC)c1OC (centres undefined) | 0.5 | 2 | 0.00033 | 0.00014 | 0.68 | 3.4
CN(C)CCOc1ccc2[nH]c(C(=O)N3CC(CCl)c4c3cc(N)c3cc(S(N)(=O)=O)ccc43)cc2c1 (centres undefined) | 23 | 1.8 | 0.023 | 0.016 | 35 | 1.4
CN(C)CCOc1ccc2[nH]c(C(=O)N3CC(CCl)c4c3cc([N+](=O)[O-])c3cc(C#N)ccc43)cc2c1 (centres undefined) | 0.81 | – | 0.00043 | 0.00019 | 0.7 | –
CN(C)CCOc1ccc2[nH]c(C(=O)N3CC(CCl)c4c3cc([N+](=O)[O-])c3cccc([N+](=O)[O-])c43)cc2c1 (centres undefined) | 1.2 | 1.3 | – | – | 1.4 | 1.5
COc1cc2cc(C(=O)N3CC(CCl)c4c3cc([N+](=O)[O-])c3c([N+](=O)[O-])cccc43)[nH]c2c(OC)c1OC (centres undefined) | > 20 | – | > 0.02 | > 0.02 | > 20 | –
CC(=O)c1ccc2c([N+](=O)[O-])cc3c(c2c1)C(CCl)CN3C(=O)c1cc2cc(OCCN(C)C)ccc2[nH]1 (centres undefined) | 0.2 | 1.1 | – | – | 0.15 | 1.3
COC(=O)c1ccc2c3c(cc([N+](=O)[O-])c2c1)N(C(=O)c1cc2cc(OCCN(C)C)ccc2[nH]1)CC3CCl (centres undefined) | 0.44 | 1.2 | – | – | 0.32 | 1.9
CN(C)CCOc1ccc2[nH]c(C(=O)N3CC(CCl)c4c3cc([N+](=O)[O-])c3ccc(S(C)(=O)=O)cc43)cc2c1 (centres undefined) | 1.9 | 1.2 | – | – | 0.98 | 2.7
CC(=O)c1ccc2c3c(cc([N+](=O)[O-])c2c1)N(C(=O)c1cc2cc(OCCN(C)C)ccc2[nH]1)CC3CCl (centres undefined) | 0.64 | 1.5 | – | – | 0.17 | 4
CN(C)CCOc1ccc2[nH]c(C(=O)N3CC(CCl)c4c3cc([N+](=O)[O-])c3ccc(C(N)=O)cc43)cc2c1 (centres undefined) | 3.4 | 22 | – | – | 2.8 | 34
